From PubChem
PAFAH1B3 inh – inhibitors of human PAFAH1B3. hit rate 0.28% among 340,000. inhibition, % at 3.39 µM. recombinant PAFAH1B3, FP-rhodamine probe, fluorescence polarization. AID 492972;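 active = inhibition above the screen-wide average of all tested compounds plus 3 SD, cut at about 25% in these data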;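 note: 0% = enzyme with DMSO only and 100% = wells lacking PAFAH1B3 protein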
UCH37 inh – inhibitors of human deubiquitinating enzyme UCH37 | hit rate 0.33% among 330,000 | Q9Y5K5 | AID 588478 | inhibition, % (no concentration beside the values) | purified proteasome/UCH37, Ub-AMC cleavage fluorescence;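 active = mean inhibition over replicate wells above about 20%, limit read from the data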;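 note: 0% = compound-free wells with enzyme and 100% = wells lacking proteasome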
Target sequence (Q9Y5K5 whole entry, looked up): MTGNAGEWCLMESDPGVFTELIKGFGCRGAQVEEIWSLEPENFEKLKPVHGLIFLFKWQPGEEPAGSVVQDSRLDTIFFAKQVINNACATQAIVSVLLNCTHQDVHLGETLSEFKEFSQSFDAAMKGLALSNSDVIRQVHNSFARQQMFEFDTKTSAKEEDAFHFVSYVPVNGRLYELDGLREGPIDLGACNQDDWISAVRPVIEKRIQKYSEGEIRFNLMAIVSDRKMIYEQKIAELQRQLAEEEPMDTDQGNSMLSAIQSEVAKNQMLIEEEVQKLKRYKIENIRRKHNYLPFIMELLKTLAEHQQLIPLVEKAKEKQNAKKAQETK
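Assay system: Proteasome-bound UCH37. Buffer or medium: pH 7.4 Tris-HCl (50 mM) with ovalbumin, ATP-MgCl2, DTT. Incubation: 30 min preincubation with enzyme, 25 min cleavage at room temperature. Measured by: fluorescence, ex 355 nm, em 460 nm. Read-out basis: percent inhibition. Control set: wells without proteasome as full block, compound-free enzyme plus substrate as uninhibited.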
GRIN3A LBD mod – modulators (binders) of human NR3A ligand-binding domain | NR3A LBD differential scanning fluorimetry, Tm shift; 0% = protein alone, 100% = glycine-bound protein | Tm shift relative to glycine control, % at 25 µM | hit rate 2.5% among 340,000 | AID 1259313;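 active = melting temperature shift of at least 10% of the positive control shift, at one fixed dose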
PAFAH1B2 FP inh – blocks human PAF acetylhydrolase 1b catalytic subunit 2; P68402; recombinant PAFAH1B2, FP-rhodamine activity probe, fluorescence polarization; inhibition, % at 3.39 µM; hit rate 1.2% among 340,000;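 active = inhibition above the mean of all tested compounds plus 3 SD, cut at about 24% in these data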;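 note: 0% = enzyme with DMSO and 100% = wells lacking PAFAH1B2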
PAFAH2 FP inh – PAFAH2 (human) inhibition | inhibition, % at 3.39 µM | recombinant PAFAH2, FP-rhodamine activity probe, fluorescence polarization | hit rate 0.99% among 340,000 | AID 492956;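 active = inhibition above the mean over all tested compounds plus 3 SD, cut at about 30% in these data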;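 note: inhibitors block probe labeling of enzyme so polarization drops; 0% = enzyme with DMSO and 100% = wells lacking PAFAH2 protein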
pPAFAH inh – inhibitors of human plasma PAF acetylhydrolase (pPAFAH); recombinant pPAFAH, FP-rhodamine probe fluorescence polarization; inhibition, % at 3.39 µM; hit rate 1.5% among 330,000; AID 463082;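 active = inhibition above the mean inhibition across the screen plus 3 SD, cut at about 25% in these data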;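 note: inhibitors block binding of the rhodamine activity-based probe so polarization drops; 0% = enzyme with DMSO and 100% = wells lacking pPAFAH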
* hit, by the source's call. The list is not random: actives were taken first. Their share in the collection is about 4.8%.

What do the screens show for `CC1=CC(C)C(COC(=O)CN2CCCCC2)C(C)C1` (stereo not given)?
PAFAH1B3 inh: 9; UCH37 inh: 3; GRIN3A LBD mod: 11*; PAFAH1B2 FP inh: 8; PAFAH2 FP inh: 9; pPAFAH inh: -1

How did Cc1ccc(NC(=O)c2ccc(NC3=NC4CS(=O)(=O)CC4S3)cc2)cc1 (stereo not given) do in these assays?
PAFAH1B3 inh: 5; UCH37 inh: -1; GRIN3A LBD mod: 1; PAFAH1B2 FP inh: 2; PAFAH2 FP inh: 7; pPAFAH inh: 2

Results for COCCCNC(=S)NN=Cc1ccc2ccccc2c1 ?
UCH37 inh: 5

How did N#CC(=C1C=CC(=NO)C(Cl)=C1)c1ccc(Cl)cc1 do in these assays?
PAFAH1B3 inh: 8; GRIN3A LBD mod: -3; PAFAH1B2 FP inh: 38*; PAFAH2 FP inh: 7

What do the screens show for `CSc1ccccc1N=Cc1nc(-c2ccccc2)oc1O`?
PAFAH1B3 inh: 3; UCH37 inh: -6; GRIN3A LBD mod: -6; PAFAH1B2 FP inh: -1; PAFAH2 FP inh: 19; pPAFAH inh: 14

What do the screens show for `Cc1nc(N2CCCCC2)sc1C(=O)c1ccc(SCCO)c([N+](=O)[O-])c1`?
PAFAH1B3 inh: 6; UCH37 inh: 5; GRIN3A LBD mod: -9; PAFAH1B2 FP inh: 2; PAFAH2 FP inh: 1; pPAFAH inh: 27*

What do the screens show for `COc1ccc(C2CC(c3ccccc3)n3nnnc3N2)cc1` (stereo not given)?
PAFAH1B3 inh: -1; UCH37 inh: -1; GRIN3A LBD mod: 411*; PAFAH1B2 FP inh: 0; PAFAH2 FP inh: -9; pPAFAH inh: 3

What do the screens show for `CCOc1ccc(C=NNC(=O)CN2CCCCCCC2)cc1`?
UCH37 inh: 0

What do the screens show for `Cc1ccccc1C(=O)O/N=C(\N)c1cccc([N+](=O)[O-])c1`?
PAFAH1B3 inh: 9; GRIN3A LBD mod: -7; PAFAH1B2 FP inh: 3; PAFAH2 FP inh: -2; pPAFAH inh: 0

What do the screens show for `O=C(NCCCN1CCCC1=O)c1cccc(S(=O)(=O)Nc2ccc(F)cc2)c1`?
PAFAH1B3 inh: 3; UCH37 inh: 3; GRIN3A LBD mod: 0; PAFAH1B2 FP inh: -1; PAFAH2 FP inh: 1; pPAFAH inh: 34*

How did COc1ccc([N+](=O)[O-])cc1C=NNC(=O)CNC(=O)c1cccc(F)c1 do in these assays?
UCH37 inh: 5

Results for Cc1c(C(=O)OCC2CCCO2)[nH]c2c1C(=O)CC(c1ccco1)C2 (stereo not given) ?
PAFAH1B3 inh: 2; UCH37 inh: 4; GRIN3A LBD mod: -3; PAFAH1B2 FP inh: 3; PAFAH2 FP inh: 6; pPAFAH inh: 25*

Results for COc1cccc(C=NNC(=O)C(=O)NCc2ccco2)c1OC ?
UCH37 inh: 3

How did Fc1cccc2sc(Nc3nc4ccccc4s3)nc12 do in these assays?
PAFAH1B3 inh: 8; UCH37 inh: -131; GRIN3A LBD mod: 28*; PAFAH1B2 FP inh: 7; PAFAH2 FP inh: -8; pPAFAH inh: 4

What do the screens show for `COc1ccnc(N2CCN(c3ccc(Cl)cc3)CC2)c1C#N`?
PAFAH1B3 inh: 5; UCH37 inh: 1; GRIN3A LBD mod: -19; PAFAH1B2 FP inh: 24*; PAFAH2 FP inh: 7; pPAFAH inh: -4

Results for Cc1ccc(S(=O)(=O)N2CCOCC2)cc1NC(=O)COc1ccccc1Cc1ccccc1 ?
PAFAH1B3 inh: 1; UCH37 inh: 2; GRIN3A LBD mod: 0; PAFAH1B2 FP inh: 2; PAFAH2 FP inh: 0; pPAFAH inh: 26*

What do the screens show for `O=C(NN=Cc1coc2ccc(Cl)cc2c1=O)c1ccncc1`?
UCH37 inh: -46

What do the screens show for `Cc1cccc(COc2ccccc2C=NNc2ccc([N+](=O)[O-])cc2)c1`?
UCH37 inh: -4

What do the screens show for `c1ccc(Cn2nnnc2C(c2cccs2)N2CCCCCC2)cc1` (stereo not given)?
PAFAH1B3 inh: -2; UCH37 inh: 2; GRIN3A LBD mod: 4; PAFAH1B2 FP inh: 13; PAFAH2 FP inh: -1; pPAFAH inh: -1

What do the screens show for `Cc1cccc(C2=NN(c3ccc(Br)cc3)[C@@H](C(=O)N3CCOC3=O)[C@@H]2c2ccccc2)c1`?
PAFAH1B3 inh: 11; UCH37 inh: inactive; GRIN3A LBD mod: 15*; PAFAH1B2 FP inh: 2; PAFAH2 FP inh: 7; pPAFAH inh: 29*

How did O=C(NC1CC1)C1Nc2ccc(OC(F)(F)F)cc2C2C=CCC12 (stereo not given) do in these assays?
PAFAH1B3 inh: 1; UCH37 inh: 2; GRIN3A LBD mod: -1; PAFAH1B2 FP inh: 1; PAFAH2 FP inh: 3; pPAFAH inh: 6

How did COc1ccc(CNC(=O)COC(=O)c2ccc(Br)cc2)cc1 do in these assays?
PAFAH1B3 inh: 8; UCH37 inh: 3; GRIN3A LBD mod: 0; PAFAH1B2 FP inh: 4; PAFAH2 FP inh: -17; pPAFAH inh: 12
